ChEMBL document CHEMBL1914423, “New imidazo[2,1-b]thiazole derivatives: synthesis, in vitro anticancer evaluation, and in silico studies” (Eur J Med Chem, 2011)

Tests used:
[1] = test system: LOX IMVI; assay: Antiproliferative activity against human LOXIMVI cells after 48 hrs by MTT assay; assay type: functional, cell-based
[2] = test system: Malme-3M; assay: Antiproliferative activity against human MALME-3M cells after 48 hrs by MTT assay; assay type: functional, cell-based
[3] = test system: M14; assay: Antiproliferative activity against human M14 cells after 48 hrs by MTT assay; assay type: functional, cell-based; details: M14, 48 h
[4] = test system: SK-MEL-28; assay: Antiproliferative activity against human SK-MEL-28 cells after 48 hrs by MTT assay; assay type: functional, cell-based; details: SK-MEL-28, 48 h
[5] = test system: UACC-257; assay: Antiproliferative activity against human UACC257 cells after 48 hrs by MTT assay; assay type: functional, cell-based; details: UACC-257, 48 h
[6] = test system: UACC-62; assay: Antiproliferative activity against human UACC62 cells after 48 hrs by MTT assay; assay type: functional, cell-based; details: UACC-62, 48 h
[7] = test system: SK-OV-3; assay: Anticancer activity against human SKOV3 cells after 48 hrs by SRB assay; assay type: functional; details: SK-OV-3, 48 h
[8] = test system: 786-0; assay: Anticancer activity against human 786-0 cells after 48 hrs by SRB assay; assay type: functional; details: 786-0, 48 h
Outline: (§1)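 NCI five-dose screen. Cells in RPMI 1640 with 5% FBS and 2 mM L-glutamine, seeded at 5000–40,000 cells/well according to doubling time, then pre-incubated 24 h at 37 °C in 5% CO2. Drugs dissolved in DMSO, five concentrations by 10-fold or 1/2-log dilution. Cells fixed with TCA, SRB-stained, A515 read. IC50 solved from [(Ti−Tz)/(C−Tz)]×100 = 50.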

[9] = test system: BT-549; assay: Anticancer activity against human BT549 cells after 48 hrs by SRB assay; assay type: functional; details: BT-549, 48 h; outline: as §1
[10] = test system: SK-MEL-2; assay: Antiproliferative activity against human SK-MEL-2 cells after 48 hrs by MTT assay; assay type: functional, cell-based; details: SK-MEL-2, 48 h
[11] = read-out: LC50 (the source's name)

Structure (SMILES)	IC50 [1] [µM]	IC50 [2] [µM]	IC50 [3] [µM]	IC50 [4] [µM]	IC50 [5] [µM]	IC50 [6] [µM]	GI50 [7] [µM]	TGI [7] [µM]	CC50 [7, 11] [µM]	GI50 [8] [µM]	TGI [8] [µM]	CC50 [8, 11] [µM]	GI50 [9] [µM]	TGI [9] [µM]	CC50 [9, 11] [µM]	IC50 [10] [µM]
O=C(NCCNc1nccc(-c2c(-c3cccc(O)c3)nc3sccn23)n1)c1ccccc1O	2.65	0.152	0.335	0.683	0.651	0.161	4.31	39.7	> 100	6.25	43.1	> 100	4.74	34.9	> 100	
O=C(NCCNc1nccc(-c2c(-c3cccc(O)c3)nc3sccn23)n1)c1ccccc1	3.22	0.205	0.434	0.336	0.489	0.211										2.94
